{"source": "ChEMBL document CHEMBL3430321", "about": "“Simulation of multiple ion channel block provides improved early prediction of compounds' clinical torsadogenic risk” (Cardiovasc Res, 2011)", "key": {"[1]": {"experiment": "(§1) Effective free therapeutic plasma concentration (EFTPC): the concentration of unbound compund in the blood plasma at therapeutic dose (mean of range)", "assay_type": "ADME, organism-based", "conditions": "human, in vivo"}, "[2]": {"molecular_target": "Sodium channel alpha subunit", "experiment": "Inhibition of Na channel (species unknown)", "assay_type": "functional"}, "[3]": {"molecular_target": "T1, Voltage-gated inwardly rectifying potassium channel KCNH2 (Homo sapiens, UniProt Q12809)", "experiment": "(§2) Inhibition of hERG K channel", "assay_type": "functional", "procedure,_shortened": "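IKr block assessed from concentration–response curves in HEK-293 cells stably transfected with hERG cDNA, giving IC50 values.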"}, "[4]": {"molecular_target": "Voltage-gated L-type calcium channel (Homo sapiens, UniProt Q13936+Q13698+Q01668+O60840)", "experiment": "Inhibition of voltage-gated L-type Ca channel (species unknown)", "assay_type": "functional"}, "[5]": {"molecular_target": "Voltage-dependent L-type calcium channel subunit alpha-1C (Cavia porcellus, UniProt O35505)", "sequence (O35505 whole entry)": "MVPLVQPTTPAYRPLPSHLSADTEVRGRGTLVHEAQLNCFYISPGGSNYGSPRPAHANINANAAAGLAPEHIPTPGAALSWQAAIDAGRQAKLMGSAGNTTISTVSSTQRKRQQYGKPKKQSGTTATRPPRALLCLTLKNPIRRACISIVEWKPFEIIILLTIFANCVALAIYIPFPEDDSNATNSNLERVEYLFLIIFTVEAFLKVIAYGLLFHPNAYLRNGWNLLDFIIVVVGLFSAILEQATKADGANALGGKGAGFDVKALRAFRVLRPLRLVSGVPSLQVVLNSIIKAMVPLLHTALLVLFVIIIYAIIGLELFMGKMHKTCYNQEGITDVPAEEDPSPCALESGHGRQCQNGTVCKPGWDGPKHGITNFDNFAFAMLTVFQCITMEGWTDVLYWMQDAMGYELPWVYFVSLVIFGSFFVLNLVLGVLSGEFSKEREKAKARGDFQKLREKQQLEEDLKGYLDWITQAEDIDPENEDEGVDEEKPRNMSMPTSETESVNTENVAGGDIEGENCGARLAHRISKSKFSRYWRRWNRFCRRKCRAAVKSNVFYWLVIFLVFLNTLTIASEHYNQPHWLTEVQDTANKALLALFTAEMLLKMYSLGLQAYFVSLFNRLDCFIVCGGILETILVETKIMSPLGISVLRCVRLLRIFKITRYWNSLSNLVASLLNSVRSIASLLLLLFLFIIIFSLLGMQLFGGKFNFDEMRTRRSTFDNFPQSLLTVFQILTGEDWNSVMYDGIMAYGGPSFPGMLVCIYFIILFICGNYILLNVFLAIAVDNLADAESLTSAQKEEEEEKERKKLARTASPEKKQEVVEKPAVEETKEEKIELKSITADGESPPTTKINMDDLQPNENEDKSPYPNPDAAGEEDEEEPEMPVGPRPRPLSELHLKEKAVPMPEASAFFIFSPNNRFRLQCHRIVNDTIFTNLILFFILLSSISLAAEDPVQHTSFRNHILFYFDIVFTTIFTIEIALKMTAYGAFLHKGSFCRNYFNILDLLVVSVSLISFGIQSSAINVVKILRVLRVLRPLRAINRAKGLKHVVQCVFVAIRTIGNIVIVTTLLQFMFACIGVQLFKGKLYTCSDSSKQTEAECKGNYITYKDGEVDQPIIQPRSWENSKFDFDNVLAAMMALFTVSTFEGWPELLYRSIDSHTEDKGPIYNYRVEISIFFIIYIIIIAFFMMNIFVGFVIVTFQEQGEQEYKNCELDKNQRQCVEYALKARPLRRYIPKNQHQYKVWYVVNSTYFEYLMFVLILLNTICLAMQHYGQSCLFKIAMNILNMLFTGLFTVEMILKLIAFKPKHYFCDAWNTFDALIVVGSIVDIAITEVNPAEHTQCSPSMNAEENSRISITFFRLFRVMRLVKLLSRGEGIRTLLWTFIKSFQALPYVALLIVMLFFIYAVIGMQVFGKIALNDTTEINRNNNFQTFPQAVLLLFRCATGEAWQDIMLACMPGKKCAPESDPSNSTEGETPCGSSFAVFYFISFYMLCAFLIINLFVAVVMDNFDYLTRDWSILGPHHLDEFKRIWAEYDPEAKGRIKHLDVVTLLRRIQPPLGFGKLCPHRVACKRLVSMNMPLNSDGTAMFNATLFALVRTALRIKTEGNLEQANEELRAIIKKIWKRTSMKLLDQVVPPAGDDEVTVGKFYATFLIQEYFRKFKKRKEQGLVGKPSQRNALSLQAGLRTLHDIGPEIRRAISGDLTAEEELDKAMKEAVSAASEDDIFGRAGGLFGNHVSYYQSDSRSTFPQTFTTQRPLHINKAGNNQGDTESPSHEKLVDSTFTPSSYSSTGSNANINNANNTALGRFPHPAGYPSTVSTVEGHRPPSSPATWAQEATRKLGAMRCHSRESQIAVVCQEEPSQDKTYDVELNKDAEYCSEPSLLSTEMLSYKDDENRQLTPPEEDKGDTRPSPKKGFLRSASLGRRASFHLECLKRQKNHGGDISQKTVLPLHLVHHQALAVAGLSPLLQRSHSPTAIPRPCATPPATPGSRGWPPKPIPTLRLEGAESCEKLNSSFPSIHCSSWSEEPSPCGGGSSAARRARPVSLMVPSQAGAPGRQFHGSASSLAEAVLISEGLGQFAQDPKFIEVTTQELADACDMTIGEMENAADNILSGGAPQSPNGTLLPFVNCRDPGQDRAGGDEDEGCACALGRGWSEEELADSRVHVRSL", "experiment": "Inhibition of calcium current (ICaL) measured using whole-cell patch clamp experiments in isolated guinea pig ventricular myocytes", "assay_type": "functional, tissue-based, Heart, Ventricular myocyte"}, "[6]": {"molecular_target": "Sodium channel protein type 5 subunit alpha (Homo sapiens, UniProt Q14524)", "sequence (Q14524 whole entry)": "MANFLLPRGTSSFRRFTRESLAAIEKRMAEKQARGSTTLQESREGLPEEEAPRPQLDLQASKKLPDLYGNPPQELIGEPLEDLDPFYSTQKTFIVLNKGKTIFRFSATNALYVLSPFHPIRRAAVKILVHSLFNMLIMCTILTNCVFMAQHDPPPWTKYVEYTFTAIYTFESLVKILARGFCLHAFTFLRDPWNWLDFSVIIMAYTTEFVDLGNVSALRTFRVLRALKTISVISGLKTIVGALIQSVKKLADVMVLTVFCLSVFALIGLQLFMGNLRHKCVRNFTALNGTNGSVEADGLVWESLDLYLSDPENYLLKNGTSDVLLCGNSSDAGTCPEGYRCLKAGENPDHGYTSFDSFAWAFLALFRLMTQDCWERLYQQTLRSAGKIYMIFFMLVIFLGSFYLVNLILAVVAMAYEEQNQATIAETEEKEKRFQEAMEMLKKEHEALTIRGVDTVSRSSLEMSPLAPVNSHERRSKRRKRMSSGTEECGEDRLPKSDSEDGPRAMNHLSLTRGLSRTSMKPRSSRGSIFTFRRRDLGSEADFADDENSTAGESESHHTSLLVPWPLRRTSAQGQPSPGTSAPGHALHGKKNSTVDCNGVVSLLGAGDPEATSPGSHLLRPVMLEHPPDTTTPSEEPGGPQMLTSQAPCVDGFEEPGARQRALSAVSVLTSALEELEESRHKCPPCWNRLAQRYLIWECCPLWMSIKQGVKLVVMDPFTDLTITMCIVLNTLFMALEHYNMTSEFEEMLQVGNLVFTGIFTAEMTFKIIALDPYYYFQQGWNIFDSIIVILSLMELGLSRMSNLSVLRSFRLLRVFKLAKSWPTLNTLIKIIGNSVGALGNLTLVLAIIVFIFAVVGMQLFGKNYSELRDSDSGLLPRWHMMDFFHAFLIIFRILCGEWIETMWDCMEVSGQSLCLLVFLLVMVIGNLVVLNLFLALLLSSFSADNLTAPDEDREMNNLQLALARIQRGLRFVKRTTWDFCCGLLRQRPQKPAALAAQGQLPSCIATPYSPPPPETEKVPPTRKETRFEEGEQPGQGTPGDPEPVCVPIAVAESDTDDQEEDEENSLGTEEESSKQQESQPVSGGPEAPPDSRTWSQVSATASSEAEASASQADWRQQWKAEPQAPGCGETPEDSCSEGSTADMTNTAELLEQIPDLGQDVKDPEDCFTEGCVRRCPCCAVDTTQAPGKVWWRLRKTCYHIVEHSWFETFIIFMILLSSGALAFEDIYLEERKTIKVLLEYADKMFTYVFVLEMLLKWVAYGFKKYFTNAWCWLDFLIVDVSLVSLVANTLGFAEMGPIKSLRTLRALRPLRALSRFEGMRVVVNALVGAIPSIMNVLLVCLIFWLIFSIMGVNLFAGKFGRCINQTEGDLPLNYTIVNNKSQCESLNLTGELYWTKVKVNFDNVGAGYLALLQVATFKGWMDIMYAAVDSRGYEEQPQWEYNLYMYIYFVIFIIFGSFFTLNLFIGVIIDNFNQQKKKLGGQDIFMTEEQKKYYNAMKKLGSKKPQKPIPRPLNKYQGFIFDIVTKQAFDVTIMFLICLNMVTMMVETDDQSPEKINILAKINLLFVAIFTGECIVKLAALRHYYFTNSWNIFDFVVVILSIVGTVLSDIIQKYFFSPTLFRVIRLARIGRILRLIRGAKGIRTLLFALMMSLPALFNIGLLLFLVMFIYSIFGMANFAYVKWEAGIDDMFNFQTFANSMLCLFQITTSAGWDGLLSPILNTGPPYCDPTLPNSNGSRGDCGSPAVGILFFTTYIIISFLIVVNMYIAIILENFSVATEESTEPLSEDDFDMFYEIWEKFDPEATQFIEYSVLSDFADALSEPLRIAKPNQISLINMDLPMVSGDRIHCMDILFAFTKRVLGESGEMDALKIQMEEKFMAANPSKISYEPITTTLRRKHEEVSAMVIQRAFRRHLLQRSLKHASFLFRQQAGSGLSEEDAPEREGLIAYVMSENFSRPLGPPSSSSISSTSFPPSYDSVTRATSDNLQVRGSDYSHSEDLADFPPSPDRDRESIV", "experiment": "Inhibition of sodium current measured using whole-cell patch clamp experiments in HEK-293 cells stably transfected with hNaV1.5 cDNA", "assay_type": "functional, cell-based, HEK293"}, "[7]": {"molecular_target": "T1, Voltage-gated inwardly rectifying potassium channel KCNH2", "experiment": "as §2"}, "[8]": {"experiment": "as §1", "conditions": "human, in vivo"}, "[9]": {"molecular_target": "T1, Voltage-gated inwardly rectifying potassium channel KCNH2", "experiment": "Inhibition of potassium current (Ikr) measured using whole-cell patch clamp experiments in HEK-293 cells stable transfected with hERG cDNA", "assay_type": "functional, cell-based, HEK293", "procedure,_shortened": "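IKr concentration–response curves were recorded in HEK-293 cells stably expressing hERG cDNA.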"}}, "data": [{"smiles": "C1CCC2(C1)C1CN(CC3CC3)CC2CN(CC2CC2)C1", "values": [{"measurement": "EFTPC", "setting": "[1]", "value": 80, "unit": "nM"}, {"measurement": "IC50", "setting": "[2]", "value": 20, "unit": "µM"}, {"measurement": "IC50", "setting": "[3]", "value": 2.5, "unit": "µM"}]}, {"smiles": "CC[C@H]1[C@@H]2C[C@H]3[C@@H]4N(C)c5ccccc5[C@]45C[C@@H]([C@@H]2[C@H]5O)N3[C@@H]1O", "note": "[AJMALINE]", "values": [{"measurement": "EFTPC", "setting": "[1]", "value": 900, "unit": "nM"}, {"measurement": "IC50", "setting": "[2]", "value": "[…]"}, {"measurement": "IC50", "setting": "[3]", "value": 1.04, "unit": "µM"}]}, {"smiles": "CN(C)CCC=C1c2ccccc2CCc2ccccc21", "note": "[AMITRIPTYLINE]", "values": [{"measurement": "IC50", "setting": "[4]", "value": 11.6, "unit": "µM"}, {"measurement": "IC50", "setting": "[2]", "value": 20, "unit": "µM"}]}, {"smiles": "CC(C)COCC(CN(Cc1ccccc1)c1ccccc1)N1CCCC1", "note": "(centres undefined) [BEPRIDIL]", "values": [{"measurement": "IC50", "setting": "[5]", "value": 0.211, "unit": "µM"}, {"measurement": "EFTPC", "setting": "[1]", "value": 21.5, "unit": "nM"}, {"measurement": "IC50", "setting": "[6]", "value": 3.7, "unit": "µM"}]}, {"smiles": "CN(C)CCCN1c2ccccc2Sc2ccc(Cl)cc21", "note": "[CHLORPROMAZINE]", "values": [{"measurement": "EFTPC", "setting": "[1]", "value": 20.5, "unit": "nM"}, {"measurement": "IC50", "setting": "[2]", "value": 4.3, "unit": "µM"}]}, {"smiles": "c1ccc(C2(c3ccccc3)CC2C2=NCCN2)cc1", "note": "(centres undefined) [CIFENLINE]", "values": [{"measurement": "EFTPC", "setting": "[1]", "value": 739, "unit": "nM"}, {"measurement": "IC50", "setting": "[4]", "value": 30, "unit": "µM"}, {"measurement": "IC50", "setting": "[2]", "value": 7.8, "unit": "µM"}]}, {"smiles": "COc1cc(N)c(Cl)cc1C(=O)NC1CCN(CCCOc2ccc(F)cc2)CC1OC", "note": "(centres undefined) [CISAPRIDE]", "values": [{"measurement": "EFTPC", "setting": "[1]", "value": 3.75, "unit": "nM"}, {"measurement": "IC50", "setting": "[6]", "value": 14.7, "unit": "µM"}]}, {"smiles": "CNCCCN1c2ccccc2CCc2ccccc21", "note": "[DESIPRAMINE]", "values": [{"measurement": "EFTPC", "setting": "[1]", "value": 67.5, "unit": "nM"}]}, {"smiles": "COc1ccc([C@@H]2Sc3ccccc3N(CCN(C)C)C(=O)[C@@H]2OC(C)=O)cc1", "note": "[DILTIAZEM]", "values": [{"measurement": "EFTPC", "setting": "[1]", "value": 87.5, "unit": "nM"}, {"measurement": "IC50", "setting": "[2]", "value": 9, "unit": "µM"}]}, {"smiles": "CN(CCOc1ccc(NS(C)(=O)=O)cc1)CCc1ccc(NS(C)(=O)=O)cc1", "note": "[DOFETILIDE]", "values": [{"measurement": "EFTPC", "setting": "[1]", "value": 1.2, "unit": "nM"}, {"measurement": "IC50", "setting": "[2]", "value": 300, "unit": "µM"}]}, {"smiles": "COCCCC/C(=N\\OCCN)c1ccc(C(F)(F)F)cc1", "note": "[FLUVOXAMINE]", "values": [{"measurement": "IC50", "setting": "[5]", "value": 4.9, "unit": "µM"}, {"measurement": "EFTPC", "setting": "[1]", "value": 196, "unit": "nM"}]}, {"smiles": "O=C(CCCN1CCC(O)(c2ccc(Cl)cc2)CC1)c1ccc(F)cc1", "note": "[HALOPERIDOL]", "values": [{"measurement": "EFTPC", "setting": "[1]", "value": 2.4, "unit": "nM"}]}, {"smiles": "CN(C)CCCN1c2ccccc2CCc2ccccc21", "note": "[IMIPRAMINE]", "values": [{"measurement": "EFTPC", "setting": "[1]", "value": 70.5, "unit": "nM"}, {"measurement": "IC50", "setting": "[4]", "value": 8.3, "unit": "µM"}, {"measurement": "IC50", "setting": "[2]", "value": 3.6, "unit": "µM"}]}, {"smiles": "Cc1cccc(C)c1OCC(C)N", "note": "(centres undefined) [MEXILETINE]", "values": [{"measurement": "IC50", "setting": "[7]", "value": "> 10", "unit": "µM"}]}, {"smiles": "COCC(=O)O[C@]1(CCN(C)CCCc2nc3ccccc3[nH]2)CCc2cc(F)ccc2[C@@H]1C(C)C", "note": "[MIBEFRADIL]", "values": [{"measurement": "EFTPC", "setting": "[1]", "value": 9, "unit": "nM"}]}, {"smiles": "COC(=O)C1=C(C)NC(C)=C(C(=O)OC)C1c1ccccc1[N+](=O)[O-]", "note": "[NIFEDIPINE]", "values": [{"measurement": "EFTPC", "setting": "[8]", "value": 5.4, "unit": "nM"}]}, {"smiles": "CCOC(=O)C1=C(C)NC(C)=C(C(=O)OC)C1c1cccc([N+](=O)[O-])c1", "note": "(centres undefined) [NITRENDIPINE]", "values": [{"measurement": "EFTPC", "setting": "[1]", "value": 1.56, "unit": "nM"}, {"measurement": "IC50", "setting": "[2]", "value": 36, "unit": "µM"}]}, {"smiles": "O=C1NC(=O)C(c2ccccc2)(c2ccccc2)N1", "note": "[PHENYTOIN]", "values": [{"measurement": "EFTPC", "setting": "[1]", "value": 4250, "unit": "nM"}, {"measurement": "IC50", "setting": "[6]", "value": 49, "unit": "µM"}]}, {"smiles": "O=c1[nH]c2ccccc2n1C1CCN(CCCC(c2ccc(F)cc2)c2ccc(F)cc2)CC1", "note": "[PIMOZIDE]", "values": [{"measurement": "EFTPC", "setting": "[1]", "value": 0.55, "unit": "nM"}, {"measurement": "IC50", "setting": "[2]", "value": 0.054, "unit": "µM"}]}, {"smiles": "CC(Cc1ccccc1)NCCC(c1ccccc1)c1ccccc1", "note": "(centres undefined) [PRENYLAMINE]", "values": [{"measurement": "IC50", "setting": "[5]", "value": 1.24, "unit": "µM"}, {"measurement": "EFTPC", "setting": "[1]", "value": 13, "unit": "nM"}, {"measurement": "IC50", "setting": "[6]", "value": 2.52, "unit": "µM"}, {"measurement": "IC50", "setting": "[9]", "value": 0.065, "unit": "µM"}]}, {"smiles": "CC(C)NCC(O)COc1cccc2ccccc12", "note": "(centres undefined) [PROPRANOLOL]", "values": [{"measurement": "EFTPC", "setting": "[1]", "value": 19, "unit": "nM"}]}, {"smiles": "Cc1nc2n(c(=O)c1CCN1CCC(c3noc4cc(F)ccc34)CC1)CCCC2", "note": "[RISPERIDONE]", "values": [{"measurement": "EFTPC", "setting": "[1]", "value": 1.21, "unit": "nM"}]}, {"smiles": "O=C1NCCN1CCN1CCC(c2cn(-c3ccc(F)cc3)c3ccc(Cl)cc23)CC1", "note": "[SERTINDOLE]", "values": [{"measurement": "EFTPC", "setting": "[1]", "value": 0.8, "unit": "nM"}, {"measurement": "IC50", "setting": "[4]", "value": 8.9, "unit": "µM"}, {"measurement": "IC50", "setting": "[2]", "value": 2.3, "unit": "µM"}]}, {"smiles": "CC(C)(C)c1ccc(C(O)CCCN2CCC(C(O)(c3ccccc3)c3ccccc3)CC2)cc1", "note": "(centres undefined) [TERFENADINE]", "values": [{"measurement": "EFTPC", "setting": "[1]", "value": 4.55, "unit": "nM"}]}, {"smiles": "CSc1ccc2c(c1)N(CCC1CCCCN1C)c1ccccc1S2", "note": "(centres undefined) [THIORIDAZINE]", "values": [{"measurement": "EFTPC", "setting": "[1]", "value": 593.5, "unit": "nM"}]}]}
